Laboratory results published in publication PMC2692831 (Chemistry & biology, 2009).

Tests used:
[1] = tested on: brain and liver proteomes; test: CC-ABPP of in vivo protein targets of alkyne analogues; conditions: 10 mg/kg, i.p., 2 hr, FAAH(+/+) and (-/-) mice
Procedure, shortened: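 Alkyne-tagged test compound given i.p. at 10 mg/kg to FAAH(+/+) and FAAH(-/-) mice; vehicle-treated mice of both genotypes served as controls. After 2 hr, mice were sacrificed and brain and liver proteomes collected. Proteomes were conjugated to a rhodamine-azide tag under click-chemistry conditions and resolved by gel with in-gel fluorescence scanning. FAAH was assigned as the 60 kDa band missing in FAAH(-/-) mice.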

[2] = target: T1, FAAH (Homo sapiens, UniProt O00519); test: FAAH inhibition kinetics, enzyme-coupled assay with oleamide as substrate; type: biochemical
T1 sequence (O00519 1-579): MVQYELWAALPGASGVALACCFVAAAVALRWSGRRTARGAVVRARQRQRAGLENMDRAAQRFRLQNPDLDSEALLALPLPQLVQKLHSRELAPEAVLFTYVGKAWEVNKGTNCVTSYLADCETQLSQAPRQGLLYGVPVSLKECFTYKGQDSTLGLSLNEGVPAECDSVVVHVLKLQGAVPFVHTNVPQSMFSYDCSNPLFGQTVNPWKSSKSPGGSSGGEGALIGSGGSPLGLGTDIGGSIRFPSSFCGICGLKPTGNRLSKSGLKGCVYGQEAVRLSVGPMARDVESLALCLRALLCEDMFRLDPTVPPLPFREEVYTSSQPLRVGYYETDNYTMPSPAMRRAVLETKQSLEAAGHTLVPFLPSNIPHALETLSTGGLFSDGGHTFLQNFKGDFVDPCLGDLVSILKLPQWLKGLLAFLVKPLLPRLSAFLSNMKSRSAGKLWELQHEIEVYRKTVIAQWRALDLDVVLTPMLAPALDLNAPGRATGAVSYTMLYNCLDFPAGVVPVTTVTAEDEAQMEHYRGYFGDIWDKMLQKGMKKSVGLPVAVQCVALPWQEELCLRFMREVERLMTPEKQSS

[3] = target: T1, FAAH; test: Inhibitor potency; type: biochemical; conditions: read-out: kinact/Ki hFAAH
Procedure, shortened: (§1)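 Purified recombinant FAAH (human, rat, or humanized rat h/rFAAH) in an enzyme-coupled assay with oleamide as substrate. FAAH hydrolysis releases ammonia, which is coupled to stoichiometric NAD+ formation, read continuously. NAD+ production is linear over 40 min without inhibitor. Test compound is added from a DMSO stock. kinact and Ki are derived from progress curves and saturation plots fitted to a covalent inactivation model.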

[4] = target: T2, rFAAH (Rattus norvegicus, UniProt P97612); test: Inhibitor potency; type: biochemical; conditions: read-out: kinact/Ki rFAAH
T2 sequence (P97612 1-579): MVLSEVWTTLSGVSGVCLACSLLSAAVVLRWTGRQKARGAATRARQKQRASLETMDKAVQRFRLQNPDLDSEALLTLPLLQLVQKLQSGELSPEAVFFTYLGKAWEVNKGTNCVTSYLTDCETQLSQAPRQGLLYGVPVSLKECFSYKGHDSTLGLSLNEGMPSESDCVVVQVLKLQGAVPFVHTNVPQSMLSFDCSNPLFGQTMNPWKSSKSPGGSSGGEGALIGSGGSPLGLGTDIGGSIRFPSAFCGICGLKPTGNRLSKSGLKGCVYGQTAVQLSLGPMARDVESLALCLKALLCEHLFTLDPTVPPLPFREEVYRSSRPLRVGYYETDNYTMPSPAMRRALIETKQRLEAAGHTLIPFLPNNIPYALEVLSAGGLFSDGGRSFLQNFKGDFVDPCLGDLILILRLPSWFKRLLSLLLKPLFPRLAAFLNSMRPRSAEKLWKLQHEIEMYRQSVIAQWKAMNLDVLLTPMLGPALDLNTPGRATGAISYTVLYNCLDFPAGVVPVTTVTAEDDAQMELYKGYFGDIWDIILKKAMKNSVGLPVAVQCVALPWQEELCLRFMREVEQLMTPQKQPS
Procedure, shortened: as §1

[5] = target: T3, h/rFAAH ('humanized' rat-FAAH) (Rattus norvegicus, UniProt P97612, A377T/F194Y/I491V/L192F/S435N/V495M); test: Inhibitor potency; type: biochemical; conditions: read-out: kinact/Ki h/rFAAH
T3 sequence (P97612 30-579 L192F/F194Y/A377T/S435N/I491V/V495M limits assumed): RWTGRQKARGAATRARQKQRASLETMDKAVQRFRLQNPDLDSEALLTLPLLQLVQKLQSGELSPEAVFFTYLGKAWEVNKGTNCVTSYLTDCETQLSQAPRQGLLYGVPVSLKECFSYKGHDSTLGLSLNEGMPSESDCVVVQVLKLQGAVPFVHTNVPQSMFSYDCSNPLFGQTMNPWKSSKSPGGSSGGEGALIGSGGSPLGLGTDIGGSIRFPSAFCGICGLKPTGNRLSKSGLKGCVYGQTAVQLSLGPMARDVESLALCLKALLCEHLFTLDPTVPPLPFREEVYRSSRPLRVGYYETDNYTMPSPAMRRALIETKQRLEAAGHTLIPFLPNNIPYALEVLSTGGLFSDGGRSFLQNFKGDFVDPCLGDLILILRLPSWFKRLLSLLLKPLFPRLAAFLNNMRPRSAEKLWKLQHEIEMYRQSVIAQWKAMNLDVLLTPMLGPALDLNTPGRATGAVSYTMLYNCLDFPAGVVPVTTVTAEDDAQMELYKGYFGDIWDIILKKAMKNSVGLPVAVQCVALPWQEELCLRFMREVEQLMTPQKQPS
Procedure, shortened: as §1

[6] = target: T4, human FAAH-2 (Homo sapiens, UniProt Q6GMR7); test: Inhibition of FAAH-2; type: biochemical
T4 sequence (Q6GMR7 1-532): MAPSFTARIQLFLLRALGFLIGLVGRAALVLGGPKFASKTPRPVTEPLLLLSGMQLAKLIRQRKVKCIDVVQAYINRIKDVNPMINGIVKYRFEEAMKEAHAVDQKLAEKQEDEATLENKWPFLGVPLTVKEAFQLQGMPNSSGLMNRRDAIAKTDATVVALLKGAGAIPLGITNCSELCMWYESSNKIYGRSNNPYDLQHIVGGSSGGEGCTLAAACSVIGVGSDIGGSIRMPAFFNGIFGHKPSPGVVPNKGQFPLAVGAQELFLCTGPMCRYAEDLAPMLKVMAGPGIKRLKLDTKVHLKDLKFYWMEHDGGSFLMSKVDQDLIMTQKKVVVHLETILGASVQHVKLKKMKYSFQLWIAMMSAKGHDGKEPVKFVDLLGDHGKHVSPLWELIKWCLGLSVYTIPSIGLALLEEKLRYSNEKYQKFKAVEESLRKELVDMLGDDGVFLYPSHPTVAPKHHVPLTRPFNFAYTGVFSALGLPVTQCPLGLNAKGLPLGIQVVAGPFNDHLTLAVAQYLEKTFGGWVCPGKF

[7] = target: T5, FAAH in the brain (Mus musculus, UniProt O08914); test: Competitive ABPP with FP-rhodamine, brain of treated mice; type: in vivo; conditions: for inactivation of FAAH in the brain: time course 1 to 24 hrs
T5 sequence (O08914 1-579): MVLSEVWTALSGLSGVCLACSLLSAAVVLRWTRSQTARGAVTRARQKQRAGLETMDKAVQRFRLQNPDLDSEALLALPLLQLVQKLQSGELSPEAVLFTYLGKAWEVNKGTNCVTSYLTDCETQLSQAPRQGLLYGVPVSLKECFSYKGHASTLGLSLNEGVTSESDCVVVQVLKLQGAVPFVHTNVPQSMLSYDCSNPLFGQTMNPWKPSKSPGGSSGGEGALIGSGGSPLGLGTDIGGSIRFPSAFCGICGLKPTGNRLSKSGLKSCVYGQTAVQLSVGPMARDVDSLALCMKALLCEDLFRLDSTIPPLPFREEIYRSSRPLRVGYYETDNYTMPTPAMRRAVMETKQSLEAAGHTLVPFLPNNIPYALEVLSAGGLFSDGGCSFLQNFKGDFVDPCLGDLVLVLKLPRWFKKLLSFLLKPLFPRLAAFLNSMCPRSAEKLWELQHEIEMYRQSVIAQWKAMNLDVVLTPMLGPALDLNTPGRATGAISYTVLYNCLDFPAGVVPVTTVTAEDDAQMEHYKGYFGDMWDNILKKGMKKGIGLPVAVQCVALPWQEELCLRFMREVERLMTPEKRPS

[8] = tested on: brain and liver levels of AEA, PEA, OEA, 2-AG; test: Tissue levels of FAAH substrates; type: in vivo, mice
[9] = tested on: CFA model of inflammatory pain; test: CFA model of inflammatory pain, mechanical allodynia; type: in vivo, rat; conditions: for effect on mechanical allodynia in rats not treated with PF-3845: SR141716 10 mg/kg, SR144528 30 mg/kg, i.p.
Procedure, shortened: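 Male Sprague-Dawley rats (200–250 g) received 0.15 ml CFA into the left hind paw plantar surface. On day 5, mechanical paw withdrawal thresholds were taken with von Frey hairs by the Dixon up-down method. Test compound was then given orally (1–30 mg/kg) in 5% N,N-dimethylacetamide/95% (40% 2-hydroxypropyl-β-cyclodextrin in water), and thresholds were re-measured 4 hr post-dose. Naproxen (10 mg/kg p.o.) served as reference. n=8/group; ANOVA, unpaired t-tests.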

[10] = tested on: FAAH activity and NAEs in brain, blood leukocytes/plasma, liver; test: FAAH activity and NAE levels in tissues and blood of treated rats; type: in vivo, rat; conditions: 4 hr
[11] = tested on: liver serine hydrolases (carboxylesterases); test: Competitive ABPP with FP-rhodamine, liver of treated mice; type: in vivo; conditions: 10 mg/kg, i.p., 2 hr

Q: Which results are given for `C#CCCCCCCCCCNC(=O)Oc1cccc(-c2cccc(C(N)=O)c2)c1` [JP104]?
A: proteins labeled in brain (CC-ABPP) ([1]; brain): selectively reacted with a single protein in mouse brain; proteins labeled in liver (CC-ABPP) ([1]; liver): labeling a number of proteins that were found in both FAAH(+/+) and (-/-) mice

Q: Which results are given for `O=C(Nc1cccnc1)N1CCC(Cc2cccc(Oc3ccc(C(F)(F)F)cn3)c2)CC1` [PF-3845]?
A: kinact [2]: 0.0033 ± 0.0002 s⁻¹; kinact/KI [2]: 14300 M⁻¹ s⁻¹; improvement in potency ([2]; PF-3845 versus PF-750 (structure comparison)): ~20 fold; fold higher kinact/Ki value for FAAH ([2]; compared to PF-750 or URB597): 10-20 fold; kinact/KI [3]: 12600 M⁻¹ s⁻¹; kinact/KI [4]: 3900 ± 780 M⁻¹ s⁻¹; kinact/KI [5]: 13300 M⁻¹ s⁻¹; IC50 [6]: > 10 µM; inhibition of other FP-reactive serine hydrolases in brain ([7]; 10 mg/kg, i.p., mice): none of the other FP-reactive serine hydrolases in this tissue were inhibited; inactivation of FAAH in the brain ([7]; 10 mg/kg, i.p., mice): rapid and complete inactivation of FAAH in the brain; inhibition at 10 mg/kg ([7]; mouse, ip, read-out: brain FAAH inhibited at 24 hr): > 75%; levels of 2-AG in brain or liver ([8]; 10 mg/kg, i.p., mice): did not show changes; elevations in brain levels of AEA (and other NAEs PEA, OEA) ([8]; 10 mg/kg, i.p., mice, brain): > 10 fold; time NAE elevations maintained at maximal levels (up to) ([8]; 10 mg/kg, i.p., mice, brain): 7 to 12 h; time of peak elevation in NAEs ([8]; 10 mg/kg, i.p., mice, brain): ~3 h; AEA, PEA, OEA levels at 24 hrs post-treatment ([8]; 10 mg/kg, i.p., mice, brain, 24 hrs): significant elevations; AEA, PEA and OEA levels in liver tissue ([8]; 10 mg/kg, i.p., mice, liver): significant elevations; endocannabinoid (AEA or 2-AG) levels in FAAH(-/-) mice ([8]; FAAH(-/-) mice): did not alter; duration of high AEA elevations ([8]; mice): at least 7 hrs; efficacy in CFA model at 1 mg/kg ([9]; 1 mg/kg p.o., 4 hr): efficacy was not observed; inhibition of mechanical allodynia, time course 2-8 hrs ([9]; 10 mg/kg, p.o., 2-8 hrs post-administration): significant inhibition of mechanical allodynia at all time points tested; minimum effective dose (MED), inhibition of mechanical allodynia ([9]; p.o., 1-30 mg/kg, rats, 4 hr post-dosing): 3 mg/kg; inhibition of pain responses at 10 and 30 mg/kg ([9]; p.o., 10 and 30 mg/kg, versus naproxen 10 mg/kg p.o.): equivalent, if not greater degree than the nonsteroidal anti-inflammatory drug naproxen; blockade of FAAH activity at 1 mg/kg ([10]; 1 mg/kg p.o.): near-complete blockade of FAAH activity; elevations in AEA at 1 mg/kg ([10]; 1 mg/kg p.o.): close to maximal elevations in AEA; increase of OEA and PEA in brain ([10]; p.o., brain): ~10 fold; maximal elevation of AEA in brain and plasma ([10]; p.o., brain and plasma): ~10 fold; increase of OEA and PEA in plasma ([10]; p.o., plasma): ~3 fold

Q: How did the “effect on mechanical allodynia in rats not treated with PF-3845” value [9] turn out when `Cc1c(C(=O)NN2CCCCC2)nn(-c2ccc(Cl)cc2Cl)c1-c1ccc(Cl)cc1` [SR141716, reference compound] was run?
A: neither the CB1 nor CB2 antagonist displayed significant effects

Q: How did the “inhibition of other FP-reactive serine hydrolases in brain” value ([7]; 10 mg/kg, i.p., mice) turn out when `NC(=O)c1cccc(-c2cccc(OC(=O)NC3CCCCC3)c2)c1` [URB597, cyclohexyl carbamic acid 3′-carbamoyl-biphenyl-3-yl ester, reference compound] was run?
A: none of the other FP-reactive serine hydrolases in this tissue were inhibited

Q: And the “brain FAAH activity at 24 hr” value ([7]; 10 mg/kg, i.p., mice, 24 hr)?
A: nearly wild type levels of brain FAAH activity

Q: And the “inactivation of FAAH in the brain” value ([7]; 10 mg/kg, i.p., mice)?
A: rapid and complete inactivation of FAAH in the brain

Q: What about the “blockade of FP-labeling of additional liver serine hydrolases” value [11] of the same molecule?
A: blocked FP-labeling of several additional liver serine hydrolases

Q: What about the “time by which AEA levels return to near-baseline” value ([8]; 10 mg/kg, i.p., mice, brain) of the same molecule?
A: up to 7 hrs

Q: With SR144528 [reference compound] as the molecule, how does the “effect on mechanical allodynia in rats not treated with PF-3845” value [9] read?
A: neither the CB1 nor CB2 antagonist displayed significant effects
